{"source": "ChEMBL document CHEMBL1142492", "about": "(J Med Chem, 2008)", "key": {"[1]": {"biological_target": "Serine/threonine-protein kinase 16 (Homo sapiens) (UniProt O75716)", "test": "Inhibition of STK16 at 3 uM"}, "[2]": {"biological_target": "RAF proto-oncogene serine/threonine-protein kinase (Homo sapiens) (UniProt P04049)", "test": "Inhibition of RAF1 at 3 uM"}, "[3]": {"biological_target": "Myosin light chain kinase 2, skeletal/cardiac muscle (Homo sapiens) (UniProt Q9H1R3)", "test": "Inhibition of MYLK2 at 3 uM"}, "[4]": {"biological_target": "Serine/threonine-protein kinase DCLK2 (Homo sapiens) (UniProt Q8N568)", "test": "Inhibition of DCAMKL2 at 3 uM"}, "[5]": {"biological_target": "MAP kinase-interacting serine/threonine-protein kinase 2 (Homo sapiens) (UniProt Q9HBH9)", "test": "Inhibition of MKNK2 at 3 uM"}, "[6]": {"biological_target": "LIM domain kinase 2 (Homo sapiens) (UniProt P53671)", "test": "Inhibition of LIMK2 at 3 uM"}, "Rattus norvegicus [7]": {"species": "Rattus norvegicus", "settings": "3 uM"}, "Mus musculus": {"species": "Mus musculus", "settings": "3 uM"}, "[8]": {"biological_target": "Mitogen-activated protein kinase 7 (Homo sapiens) (UniProt Q13164)", "sequence (Q13164 2-816 limits assumed)": "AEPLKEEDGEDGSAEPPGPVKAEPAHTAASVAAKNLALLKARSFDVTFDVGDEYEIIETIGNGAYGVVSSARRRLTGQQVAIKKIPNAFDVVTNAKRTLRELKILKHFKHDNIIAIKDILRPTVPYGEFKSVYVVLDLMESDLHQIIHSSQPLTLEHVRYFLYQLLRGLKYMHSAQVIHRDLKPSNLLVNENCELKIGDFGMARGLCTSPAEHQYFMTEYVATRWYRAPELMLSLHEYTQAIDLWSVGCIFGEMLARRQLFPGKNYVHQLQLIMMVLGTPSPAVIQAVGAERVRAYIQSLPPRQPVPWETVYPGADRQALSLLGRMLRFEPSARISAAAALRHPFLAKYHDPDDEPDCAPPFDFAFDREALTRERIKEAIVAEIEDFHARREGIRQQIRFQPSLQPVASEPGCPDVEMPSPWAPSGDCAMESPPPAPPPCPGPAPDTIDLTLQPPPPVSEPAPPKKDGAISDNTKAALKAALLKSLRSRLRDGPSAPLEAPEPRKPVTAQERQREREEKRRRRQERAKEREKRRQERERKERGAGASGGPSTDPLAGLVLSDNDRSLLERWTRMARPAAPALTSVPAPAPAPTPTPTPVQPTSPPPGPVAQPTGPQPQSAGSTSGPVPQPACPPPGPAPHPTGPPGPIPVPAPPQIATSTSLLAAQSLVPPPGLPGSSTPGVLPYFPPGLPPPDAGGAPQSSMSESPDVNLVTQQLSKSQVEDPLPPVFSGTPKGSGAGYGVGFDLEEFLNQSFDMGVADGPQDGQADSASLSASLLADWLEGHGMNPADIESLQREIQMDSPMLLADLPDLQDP", "test": "Inhibition of ERK5 at 3 uM", "in_short": "(§1)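 Single-concentration kinase panel scoring: each value is the percentage of enzyme activity remaining relative to a DMSO-only control. An activity statistically indistinct from DMSO control was scored \"no hit\".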"}, "[9]": {"biological_target": "Tyrosine-protein kinase ZAP-70 (Homo sapiens) (UniProt P43403)", "test": "Inhibition of ZAP70 at 3 uM"}, "[10]": {"biological_target": "Platelet-derived growth factor receptor alpha (Homo sapiens) (UniProt P16234)", "test": "Inhibition of PDGFRA at 3 uM"}, "[11]": {"biological_target": "Serine/threonine-protein kinase Nek5 (Homo sapiens) (UniProt Q6P3R8)", "test": "Inhibition of NEK5 at 3 uM"}, "[12]": {"biological_target": "Serine/threonine-protein kinase PLK4 (Homo sapiens) (UniProt O00444)", "test": "Inhibition of PLK4 at 3 uM"}, "[13]": {"biological_target": "Serine/threonine-protein kinase D2 (Homo sapiens) (UniProt Q9BZL6)", "sequence (Q9BZL6 whole entry)": "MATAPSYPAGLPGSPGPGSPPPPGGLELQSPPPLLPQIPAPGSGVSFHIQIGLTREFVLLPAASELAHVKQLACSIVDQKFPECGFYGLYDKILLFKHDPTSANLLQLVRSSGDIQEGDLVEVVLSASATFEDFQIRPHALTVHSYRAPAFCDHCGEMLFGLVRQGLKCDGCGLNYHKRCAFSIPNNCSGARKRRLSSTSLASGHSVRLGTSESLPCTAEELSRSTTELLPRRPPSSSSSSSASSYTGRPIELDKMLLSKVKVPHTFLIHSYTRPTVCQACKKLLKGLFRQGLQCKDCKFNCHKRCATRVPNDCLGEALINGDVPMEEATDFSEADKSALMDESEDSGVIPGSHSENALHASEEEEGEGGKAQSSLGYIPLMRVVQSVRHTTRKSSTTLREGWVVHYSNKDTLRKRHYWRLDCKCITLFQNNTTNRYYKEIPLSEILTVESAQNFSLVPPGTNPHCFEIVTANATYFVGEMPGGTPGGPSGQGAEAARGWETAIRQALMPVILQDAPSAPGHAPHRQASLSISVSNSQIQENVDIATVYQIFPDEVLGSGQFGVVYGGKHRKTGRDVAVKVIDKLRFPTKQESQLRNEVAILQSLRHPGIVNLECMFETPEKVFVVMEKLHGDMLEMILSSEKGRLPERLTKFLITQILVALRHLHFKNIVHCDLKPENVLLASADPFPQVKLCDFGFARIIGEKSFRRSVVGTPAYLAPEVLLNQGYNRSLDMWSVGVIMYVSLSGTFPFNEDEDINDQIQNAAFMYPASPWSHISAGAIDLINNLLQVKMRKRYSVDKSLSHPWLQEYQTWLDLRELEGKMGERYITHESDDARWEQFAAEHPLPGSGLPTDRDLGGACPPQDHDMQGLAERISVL", "test": "Inhibition of PRKD2 at 3 uM"}, "[14]": {"biological_target": "3-phosphoinositide-dependent protein kinase 1 (Homo sapiens) (UniProt O15530)", "test": "Inhibition of PDPK1 at 3 uM"}, "[15]": {"biological_target": "D(2) dopamine receptor (Homo sapiens) (UniProt P14416)", "test": "Inhibition of human dopamine D2S receptor at 3 uM", "in_short": "(§2)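 Counter-screen binding/enzyme panel at single 3 μM, n=2; results as percent inhibition. Species per target as listed (rat NMDA, GABAA sites; human receptors, transporters; rabbit ACE).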"}, "[16]": {"biological_target": "Insulin receptor-related protein (Homo sapiens) (UniProt P14616)", "test": "Inhibition of INSRR at 3 uM"}, "[17]": {"biological_target": "Epithelial discoidin domain-containing receptor 1 (Homo sapiens) (UniProt Q08345)", "sequence (Q08345 whole entry, the tested form may be a part)": "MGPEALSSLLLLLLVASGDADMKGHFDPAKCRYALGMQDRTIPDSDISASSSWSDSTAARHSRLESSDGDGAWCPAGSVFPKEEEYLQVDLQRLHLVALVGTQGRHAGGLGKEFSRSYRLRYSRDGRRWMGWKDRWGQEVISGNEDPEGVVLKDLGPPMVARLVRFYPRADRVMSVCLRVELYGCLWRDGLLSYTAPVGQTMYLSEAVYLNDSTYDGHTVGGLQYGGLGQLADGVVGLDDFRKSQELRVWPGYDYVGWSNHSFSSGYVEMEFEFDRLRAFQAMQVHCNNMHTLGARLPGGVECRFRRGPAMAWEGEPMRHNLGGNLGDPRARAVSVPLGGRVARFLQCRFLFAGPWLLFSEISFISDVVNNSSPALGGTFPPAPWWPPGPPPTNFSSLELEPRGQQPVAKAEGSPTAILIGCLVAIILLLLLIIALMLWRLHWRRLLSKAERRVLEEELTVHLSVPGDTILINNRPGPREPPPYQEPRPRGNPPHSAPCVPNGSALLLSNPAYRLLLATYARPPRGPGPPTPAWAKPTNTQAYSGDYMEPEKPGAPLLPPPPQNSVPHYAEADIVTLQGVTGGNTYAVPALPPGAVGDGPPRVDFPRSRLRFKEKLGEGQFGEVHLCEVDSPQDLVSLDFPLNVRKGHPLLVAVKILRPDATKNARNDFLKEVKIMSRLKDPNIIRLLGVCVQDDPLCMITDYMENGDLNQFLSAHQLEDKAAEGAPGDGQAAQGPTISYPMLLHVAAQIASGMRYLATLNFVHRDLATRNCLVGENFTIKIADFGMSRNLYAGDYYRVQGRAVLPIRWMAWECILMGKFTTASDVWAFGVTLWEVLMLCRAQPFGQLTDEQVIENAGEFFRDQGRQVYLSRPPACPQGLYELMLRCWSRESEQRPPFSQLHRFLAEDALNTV", "test": "Inhibition of DDR1 at 3 uM"}, "[18]": {"biological_target": "Phosphatidylinositol 4,5-bisphosphate 3-kinase catalytic subunit beta isoform (Homo sapiens) (UniProt P42338)", "test": "Inhibition of PIK3CB at 3 uM"}, "CYP2C9": {"biological_target": "CYP2C9 (Homo sapiens, UniProt P11712)", "test": "Inhibition of human CYP2C9 at 10 uM", "format": "ADME"}, "[19]": {"biological_target": "Myosin-IIIb (Homo sapiens) (UniProt Q8WXR4)", "test": "Inhibition of MYO3B at 3 uM"}, "Rattus norvegicus [20]": {"species": "Rattus norvegicus", "settings": "3 uM", "remark": "listed apart in the source"}, "[21]": {"biological_target": "MAP kinase-interacting serine/threonine-protein kinase 1 (Homo sapiens) (UniProt Q9BUB5)", "sequence (Q9BUB5 whole entry, looked up)": "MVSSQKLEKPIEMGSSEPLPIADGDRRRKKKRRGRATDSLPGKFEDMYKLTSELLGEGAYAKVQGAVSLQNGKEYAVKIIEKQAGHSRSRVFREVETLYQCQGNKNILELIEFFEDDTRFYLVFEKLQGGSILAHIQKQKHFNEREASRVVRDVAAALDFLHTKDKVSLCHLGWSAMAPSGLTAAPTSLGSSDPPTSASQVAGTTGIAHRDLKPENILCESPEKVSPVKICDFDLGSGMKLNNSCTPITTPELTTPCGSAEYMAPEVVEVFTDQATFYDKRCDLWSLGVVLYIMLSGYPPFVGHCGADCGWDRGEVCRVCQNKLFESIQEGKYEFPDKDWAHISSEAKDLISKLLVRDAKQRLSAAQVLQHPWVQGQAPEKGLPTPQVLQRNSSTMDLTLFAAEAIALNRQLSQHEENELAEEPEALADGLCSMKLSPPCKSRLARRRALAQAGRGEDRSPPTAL", "test": "Inhibition of MKNK1 at 3 uM"}, "[22]": {"tested_on": "Tyrosine-protein kinase ABL1 (Homo sapiens), P00519 [Q252H]", "test": "Inhibition of ABL1 Q252H mutant at 3 uM"}, "[23]": {"biological_target": "Tyrosine-protein kinase Srms (Homo sapiens) (UniProt Q9H3Y6)", "test": "Inhibition of SRMS at 3 uM"}, "[24]": {"biological_target": "Histamine H1 receptor (Homo sapiens) (UniProt P35367)", "sequence (P35367 whole entry)": "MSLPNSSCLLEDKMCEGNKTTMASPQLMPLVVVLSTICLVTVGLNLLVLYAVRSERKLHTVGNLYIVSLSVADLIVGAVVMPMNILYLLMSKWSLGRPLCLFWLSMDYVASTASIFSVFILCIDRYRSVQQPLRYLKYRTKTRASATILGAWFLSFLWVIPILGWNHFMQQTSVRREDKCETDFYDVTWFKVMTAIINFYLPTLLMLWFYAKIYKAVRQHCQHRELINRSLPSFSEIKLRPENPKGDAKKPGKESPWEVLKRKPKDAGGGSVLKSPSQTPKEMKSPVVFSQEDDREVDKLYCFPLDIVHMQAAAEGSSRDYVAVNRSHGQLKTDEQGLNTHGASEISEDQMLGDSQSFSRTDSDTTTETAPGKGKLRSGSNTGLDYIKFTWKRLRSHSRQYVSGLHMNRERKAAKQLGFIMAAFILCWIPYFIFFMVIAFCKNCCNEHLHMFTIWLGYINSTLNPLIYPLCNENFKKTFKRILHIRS", "test": "Inhibition of human histamine H1 receptor at 3 uM"}, "[25]": {"biological_target": "Dual specificity mitogen-activated protein kinase kinase 1 (Homo sapiens) (UniProt Q02750)", "sequence (Q02750 whole entry)": "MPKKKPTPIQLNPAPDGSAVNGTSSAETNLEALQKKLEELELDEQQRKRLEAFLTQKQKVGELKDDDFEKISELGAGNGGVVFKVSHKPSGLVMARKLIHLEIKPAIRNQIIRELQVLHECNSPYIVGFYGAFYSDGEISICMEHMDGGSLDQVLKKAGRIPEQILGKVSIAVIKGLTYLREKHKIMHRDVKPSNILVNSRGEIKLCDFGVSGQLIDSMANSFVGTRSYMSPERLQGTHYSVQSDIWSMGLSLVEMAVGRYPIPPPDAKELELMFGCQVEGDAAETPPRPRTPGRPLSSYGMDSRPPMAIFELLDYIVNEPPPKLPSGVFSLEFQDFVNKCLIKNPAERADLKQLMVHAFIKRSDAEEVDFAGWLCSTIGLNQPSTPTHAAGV", "test": "Inhibition of MEK1 at 3 uM"}, "[26]": {"biological_target": "Serine/threonine-protein kinase MRCK gamma (Homo sapiens) (UniProt Q6DT37)", "test": "Inhibition of DMPK2 at 3 uM"}, "[27]": {"biological_target": "Myosin light chain kinase, smooth muscle (Homo sapiens) (UniProt Q15746)", "test": "Inhibition of MLCK at 3 uM"}, "[28]": {"biological_target": "Histamine H2 receptor (Homo sapiens) (UniProt P25021)", "test": "Inhibition of human histamine H2 receptor at 3 uM", "in_short": "as §2"}, "[29]": {"biological_target": "Mitogen-activated protein kinase kinase kinase 10 (Homo sapiens) (UniProt Q02779)", "test": "Inhibition of MLK2 at 3 uM"}, "[30]": {"biological_target": "Ephrin type-A receptor 5 (Homo sapiens) (UniProt P54756)", "sequence (P54756 whole entry)": "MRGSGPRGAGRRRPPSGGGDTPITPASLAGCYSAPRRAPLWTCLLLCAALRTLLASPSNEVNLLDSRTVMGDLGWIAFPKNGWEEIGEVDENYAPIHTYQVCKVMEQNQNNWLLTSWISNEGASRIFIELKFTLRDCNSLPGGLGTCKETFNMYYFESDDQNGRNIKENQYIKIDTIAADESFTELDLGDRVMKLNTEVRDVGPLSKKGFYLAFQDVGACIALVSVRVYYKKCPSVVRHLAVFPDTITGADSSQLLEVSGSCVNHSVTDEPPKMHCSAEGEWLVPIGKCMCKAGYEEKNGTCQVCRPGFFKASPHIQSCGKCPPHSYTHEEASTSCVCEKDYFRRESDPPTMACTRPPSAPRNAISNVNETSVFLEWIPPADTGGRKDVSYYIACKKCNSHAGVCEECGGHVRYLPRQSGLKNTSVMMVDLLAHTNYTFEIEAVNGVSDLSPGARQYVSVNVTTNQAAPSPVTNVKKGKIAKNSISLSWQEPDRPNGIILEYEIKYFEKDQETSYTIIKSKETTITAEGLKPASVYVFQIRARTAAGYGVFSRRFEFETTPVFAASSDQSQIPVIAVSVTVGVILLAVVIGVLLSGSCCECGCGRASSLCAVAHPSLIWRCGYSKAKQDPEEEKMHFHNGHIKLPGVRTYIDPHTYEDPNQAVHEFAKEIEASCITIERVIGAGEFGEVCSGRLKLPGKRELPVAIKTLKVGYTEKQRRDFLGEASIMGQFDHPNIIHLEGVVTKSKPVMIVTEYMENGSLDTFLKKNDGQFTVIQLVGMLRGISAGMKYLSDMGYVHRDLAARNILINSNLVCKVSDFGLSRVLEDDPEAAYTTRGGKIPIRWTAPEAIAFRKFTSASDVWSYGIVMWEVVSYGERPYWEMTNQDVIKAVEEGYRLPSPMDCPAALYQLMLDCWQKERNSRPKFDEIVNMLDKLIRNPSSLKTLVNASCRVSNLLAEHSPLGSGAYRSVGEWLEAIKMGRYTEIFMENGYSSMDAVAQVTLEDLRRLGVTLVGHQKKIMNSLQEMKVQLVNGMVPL", "test": "Inhibition of EPHA5 at 3 uM", "in_short": "as §1"}, "[31]": {"biological_target": "High affinity nerve growth factor receptor (Homo sapiens) (UniProt P04629)", "test": "Inhibition of TRKA at 3 uM"}, "[32]": {"biological_target": "Protein kinase C theta type (Homo sapiens) (UniProt Q04759)", "test": "Inhibition of PRKCQ at 3 uM"}, "[33]": {"biological_target": "Mitogen-activated protein kinase kinase kinase kinase 4 (Homo sapiens) (UniProt O95819)", "test": "Inhibition of MAP4K4 at 3 uM"}, "[34]": {"biological_target": "Homeodomain-interacting protein kinase 1 (Homo sapiens) (UniProt Q86Z02)", "test": "Inhibition of HIPK1 at 3 uM"}, "[35]": {"biological_target": "Endothelin receptor type B (Homo sapiens) (UniProt P24530)", "test": "Inhibition of human endothelin ETB receptor at 3 uM", "in_short": "as §2"}, "[36]": {"biological_target": "Glutamate NMDA receptor (Rattus norvegicus) (UniProt P35439+Q00959+Q00960+Q00961+Q62645+Q8VHN2+Q9R1M7)", "test": "Displacement of glycine from rat NMDA receptor at 3 uM", "format": "protein-complex assay", "in_short": "as §2"}, "[37]": {"biological_target": "Death-associated protein kinase 1 (Homo sapiens) (UniProt P53355)", "test": "Inhibition of DAPK1 at 3 uM"}, "[38]": {"biological_target": "Serine/threonine-protein kinase ULK2 (Homo sapiens) (UniProt Q8IYT8)", "test": "Inhibition of ULK2 at 3 uM"}, "[39]": {"biological_target": "Phosphatidylinositol 4,5-bisphosphate 3-kinase catalytic subunit alpha isoform (Homo sapiens) (UniProt P42336)", "test": "Inhibition of PIK3CA at 3 uM"}, "[40]": {"biological_target": "TGF-beta receptor type-2 (Homo sapiens) (UniProt P37173)", "test": "Inhibition of TGFBR2 at 3 uM"}, "[41]": {"biological_target": "Mitogen-activated protein kinase kinase kinase kinase 5 (Homo sapiens) (UniProt Q9Y4K4)", "test": "Inhibition of MAP4K5 at 3 uM"}, "Rattus norvegicus [42]": {"species": "Rattus norvegicus", "settings": "3 uM", "remark": "listed apart in the source"}, "[43]": {"biological_target": "cGMP-dependent protein kinase 1 (Homo sapiens) (UniProt Q13976)", "test": "Inhibition of PRKG1 at 3 uM"}, "[44]": {"biological_target": "Uncharacterized serine/threonine-protein kinase SBK3 (Homo sapiens) (UniProt P0C264)", "test": "Inhibition of SgK110 at 3 uM"}}}
{"smiles": "CN(C)CCOc1cc(-c2cn[nH]c2)ccc1NC(=O)C1COc2ccccc2O1", "note": "(stereo unspecified) [SR-3677]", "values": [{"measurement": "inhibition", "setting": "[1]", "result": "< 10", "unit": "%"}, {"measurement": "inhibition", "setting": "[2]", "result": "< 10", "unit": "%"}, {"measurement": "inhibition", "setting": "[3]", "result": "< 10", "unit": "%"}, {"measurement": "inhibition", "setting": "[4]", "result": "< 10", "unit": "%"}, {"measurement": "inhibition", "setting": "[5]", "result": "< 10", "unit": "%"}, {"measurement": "inhibition", "setting": "[6]", "result": "< 10", "unit": "%"}, {"measurement": "inhibition", "setting": "Rattus norvegicus [7]", "result": -6, "unit": "%"}, {"measurement": "inhibition", "setting": "Mus musculus", "result": -2, "unit": "%"}, {"measurement": "inhibition", "setting": "[8]", "result": "< 10", "unit": "%"}, {"measurement": "inhibition", "setting": "[9]", "result": "< 10", "unit": "%"}, {"measurement": "inhibition", "setting": "[10]", "result": "< 10", "unit": "%"}, {"measurement": "inhibition", "setting": "[11]", "result": "< 10", "unit": "%"}, {"measurement": "inhibition", "setting": "[12]", "result": "< 10", "unit": "%"}, {"measurement": "inhibition", "setting": "[13]", "result": "< 10", "unit": "%"}, {"measurement": "inhibition", "setting": "[14]", "result": "< 10", "unit": "%"}, {"measurement": "inhibition", "setting": "[15]", "result": 6, "unit": "%"}, {"measurement": "inhibition", "setting": "[16]", "result": "< 10", "unit": "%"}, {"measurement": "inhibition", "setting": "[17]", "result": "< 10", "unit": "%"}, {"measurement": "inhibition", "setting": "[18]", "result": "< 10", "unit": "%"}, {"measurement": "inhibition at 10 µM", "setting": "CYP2C9", "result": 80, "unit": "%"}, {"measurement": "inhibition", "setting": "[19]", "result": "< 10", "unit": "%"}, {"measurement": "inhibition", "setting": "Rattus norvegicus [20]", "result": 24, "unit": "%"}, {"measurement": "inhibition", "setting": "[21]", "result": "< 10", "unit": "%"}, {"measurement": "inhibition", "setting": "[22]", "result": "< 10", "unit": "%"}, {"measurement": "inhibition", "setting": "[23]", "result": "< 10", "unit": "%"}, {"measurement": "inhibition", "setting": "[24]", "result": 7, "unit": "%"}, {"measurement": "inhibition", "setting": "[25]", "result": "< 10", "unit": "%"}, {"measurement": "inhibition", "setting": "[26]", "result": "< 10", "unit": "%"}, {"measurement": "inhibition", "setting": "[27]", "result": "< 10", "unit": "%"}, {"measurement": "inhibition", "setting": "[28]", "result": 1, "unit": "%"}, {"measurement": "inhibition", "setting": "[29]", "result": "< 10", "unit": "%"}, {"measurement": "inhibition", "setting": "[30]", "result": "< 10", "unit": "%"}, {"measurement": "inhibition", "setting": "[31]", "result": "< 10", "unit": "%"}, {"measurement": "inhibition", "setting": "[32]", "result": "< 10", "unit": "%"}, {"measurement": "inhibition", "setting": "[33]", "result": "< 10", "unit": "%"}, {"measurement": "inhibition", "setting": "[34]", "result": "< 10", "unit": "%"}, {"measurement": "inhibition", "setting": "[35]", "result": -1, "unit": "%"}, {"measurement": "inhibition", "setting": "[36]", "result": -10, "unit": "%"}, {"measurement": "inhibition", "setting": "[37]", "result": "< 10", "unit": "%"}, {"measurement": "inhibition", "setting": "[38]", "result": "< 10", "unit": "%"}, {"measurement": "inhibition", "setting": "[39]", "result": "< 10", "unit": "%"}, {"measurement": "inhibition", "setting": "[40]", "result": "< 10", "unit": "%"}, {"measurement": "inhibition", "setting": "[41]", "result": "< 10", "unit": "%"}, {"measurement": "inhibition", "setting": "Rattus norvegicus [42]", "result": 47, "unit": "%"}, {"measurement": "inhibition", "setting": "[43]", "result": "< 10", "unit": "%"}, {"measurement": "inhibition", "setting": "[44]", "result": "< 10", "unit": "%"}]}
